Compounds with a hit are over-represented: about 0.72% of the library has one in this group of screens.
mIAP act: activators of mouse IAP, primary screen, biochemical, luminescence, uHTS. AID 2805, 2010. muIAP, CDP-Star luminescence, 30 min; hits give high values; 1 = vehicle-only enzyme signal, 0 = enzyme-free wells. intestinal alkaline phosphatase [Mus musculus]. 330,000 compounds, 0.24% hits. activation factor at 10 µM;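 active = activation factor of at least 2 at 20 µM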
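Assay system: mouse IAP enzyme; reagent: chemiluminescent substrate CDP-Star; dosing: test compounds delivered from DMSO solution; schedule: 30 min at room temperature; measured by: luminescence from enzymatic CDP-Star hydrolysis; controls: DMSO-only wells and no-enzyme negative control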
hIAP block: human IAP inhibitors, primary screen, biochemical, luminescence, uHTS; Intestinal-type alkaline phosphatase (Homo sapiens), P09923; purified IAP, CDP-Star luminescence, 30 min; inhibition, % at 10 µM; 330,000 compounds, 0.12% hits; AID 2544, 2010;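 active = inhibition reaching a set limit with compound at 10 µM in the primary screen, cut at about 35% in these data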;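 also: plate controls were DMSO wells with enzyme for no effect and no-enzyme buffer wells for full effect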
Target sequence (P09923 whole entry, looked up): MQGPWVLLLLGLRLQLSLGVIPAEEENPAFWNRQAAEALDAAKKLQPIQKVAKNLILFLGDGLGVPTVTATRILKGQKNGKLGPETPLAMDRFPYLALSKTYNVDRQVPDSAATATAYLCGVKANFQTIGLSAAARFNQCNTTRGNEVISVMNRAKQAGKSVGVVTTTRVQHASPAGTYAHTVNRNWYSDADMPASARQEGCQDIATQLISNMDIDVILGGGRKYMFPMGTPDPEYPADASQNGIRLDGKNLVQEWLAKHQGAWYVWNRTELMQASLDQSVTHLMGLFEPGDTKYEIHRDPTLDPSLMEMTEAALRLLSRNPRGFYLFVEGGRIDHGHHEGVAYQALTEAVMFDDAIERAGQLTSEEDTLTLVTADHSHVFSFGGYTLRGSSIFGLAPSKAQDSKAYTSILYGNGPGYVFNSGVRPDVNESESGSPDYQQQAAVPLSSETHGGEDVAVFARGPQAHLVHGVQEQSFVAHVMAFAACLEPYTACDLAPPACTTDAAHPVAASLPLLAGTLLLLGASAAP
bIAP act: bovine intestinal alkaline phosphatase activators, primary screen, biochemical, bovine IAP, CDP-star luminescence. 200,000 compounds, 0.17% hits. activation factor at 20 µM. alkaline phosphatase, intestinal [Bos taurus]. purified bovine IAP, 30 min; hits give high values; fold of DMSO-control signal, blank-subtracted;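 active = activation factor of 2 or more at 20 µM, a signal rise over negative controls twice the positive control's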
hIAP act: human IAP activators, primary screen, biochemical, luminescence, uHTS; AID 2524, 2010; activation factor at 10 µM; 330,000 compounds, 0.16% hits; purified human IAP, CDP-Star luminescence, 30 min; hits give high values; 1 = vehicle-only enzyme, 0 = enzyme-free background; Intestinal-type alkaline phosphatase (Homo sapiens), P09923;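 active = activation factor of the enzyme at least 2-fold when tested at 20 µM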
bIAP inh: bovine intestinal alkaline phosphatase inhibitors, primary screen, selectivity assay for TNAP inhibitor project, biochemical, bovine IAP, CDP-star luminescence; AID 1019, 2008; 190,000 tested, under 10 active; inhibition, % at 20 µM; purified bovine IAP, 30 min;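 active = over 50% inhibition of intestinal alkaline phosphatase at 20 µM in the single-dose screen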
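Assay system – bovine IAP enzyme · Quantity – bovine IAP at 1/65,000,000 final dilution · Detection – CDP-star luminescence signal · Times – 30 min reaction at room temperature · Also added – CDP-star substrate at 30 µM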
mIAP inh: inhibitors of mouse IAP, primary screen, biochemical, luminescence, uHTS; purified mouse IAP, CDP-Star luminescence, 30 min; 330,000 compounds, 0.2% hits; inhibition, % at 10 µM; AID 2806, 2010;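 active = inhibition of at least 40% at 10 µM in the primary screen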;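 also: plate controls were DMSO with enzyme for no effect and no enzyme wells for full effect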
mIAP inh confirm: inhibitors of mouse IAP, confirmation, biochemical, luminescence, single concentration; inhibition, % at 10 µM; shares compounds with mIAP inh; AID 434971, 2010; 11,000 compounds, 4.7% hits; purified mouse IAP, CDP-Star luminescence, 30 min;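 active = inhibition of at least 40% at 10 µM in either of the two replicates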;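 also: plate controls were DMSO wells with enzyme for no effect and buffer wells lacking enzyme for full effect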
An asterisk follows results filed as active; i = inactive; x = not tested or not shown.

SMILES	mIAP act	hIAP block	bIAP act	hIAP act	bIAP inh	mIAP inh	mIAP inh confirm
O=C1/C(=C\c2ccco2)NC(=S)N1c1ccccc1	0.721	-25.8	0.9	1.26	12.2	27.9	x
COc1cccc(NC(=S)NCCC(c2ccccc2)c2ccccc2)c1	6.21*	9.8	1.3	0.902	-31.6	i	-252.7
CCOc1ccc(NC(=O)NC(C)c2ccc3c(c2)OCO3)cc1 (centres undefined)	1.21	-8.4	x	1.08	x	-21.2	x
Cc1ccc(-c2c(C(=O)N/N=C/c3ccc(OC(C)C)cc3)nnn2-c2nonc2N)cc1	0.977	-10.4	x	1.1	x	2.3	x
Cc1ccc(NC(=O)CN(C(=O)N2CCN(C)CC2)S(=O)(=O)c2ccc(C)cc2)cc1	0.974	7.8	x	0.922	x	2.6	x
CS(=O)(=O)N(CC(=O)NCCC1=CCCCC1)C1CCCCC1	0.967	-0.3	1	1	2.4	3.3	x
Cc1cccc(Nc2nc(-c3ccc(O)c(O)c3)cs2)n1	0.671	19.5	x	0.805	x	32.9	x
CC(C)CC(C(=O)Nc1oc(-c2ccco2)c(-c2ccco2)c1C#N)N1C(=O)c2ccccc2C1=O (centres undefined)	0.551	-11.1	1	1.11	-2.1	44.9*	47.7*
Cc1ccc(NC(=O)CCNC(=O)c2ccccc2)cc1F	1.04	7.7	x	0.923	x	-4.4	x
Oc1ccc(/C=N\Nc2cc(N3CCOCC3)nc(N3CCOCC3)n2)c(O)c1	0.853	10.0	1.1	0.9	-7.5	14.7	x
Cc1onc(-c2ccncc2)c1C(=O)O	0.923	5.6	0.9	0.944	5.4	7.7	x
CN(c1ccccc1C(=O)O)S(=O)(=O)c1ccc2c3c(cccc13)C(=O)N2	0.54	10.3	0.8	0.897	20.4	46.0*	62.0*
CC(C)c1ccccc1NC(=O)COc1ccc2c(=O)c(Oc3ccc4ccccc4c3)coc2c1	0.981	1.7	1	0.983	-0.8	1.9	x
C#CCOCCOCCOCCNc1nc(N2CCN(C(=O)CCCCCCCCCCNC(=O)[C@H](CCCCN)n3cc(C)nn3)CC2)nc(N2CCN(C(=O)CCCCCCCCCCNC(=O)[C@@H]([C@H](C)CC)n3cc(CCCCCN)nn3)CC2)n1	2.96*	-7.9	x	1.08	x	-195.5	-262.9
Nc1cccc2cnccc12	0.957	-12.6	1	1.13	-0.1	4.3	x
COc1ccc(S(=O)(=O)N(C)C[C@H]2Oc3ccc(NC(=O)NC4CCCCC4)cc3C(=O)N([C@H](C)CO)C[C@@H]2C)cc1	4.73*	6.4	x	0.936	x	-373.1	-173.5
C#CCOCCOCCOCCNc1nc(N2CCN(C(=O)CCCCCCCCCCNC(=O)[C@H]([C@@H](C)CC)n3cc(CCCCCN)nn3)CC2)nc(N2CCN(C(=O)CCCCCCCCCCNC(=O)[C@H](CO)n3cc(CCCCCN)nn3)CC2)n1	2.1*	3.3	x	0.967	x	-110.2	-151.4
CCOc1ccccc1CN1CCNC(=O)C1CC(=O)NC1CCCCCC1 (centres undefined)	1.03	-22.5	x	1.23	x	-3.5	x
CCOc1ccc(NC(=S)NC(=O)/C=C/c2ccco2)cc1	0.914	-7.2	x	1.07	x	8.6	x
COc1ccc(CCNC(=O)C2CCCN2C(=O)Nc2cccc(OC)c2)cc1 (centres undefined)	1.07	-15.8	x	1.16	x	-7.2	x
CC(C)Cc1nc2ccccc2[nH]1	0.997	-41.2	x	1.41	x	0.3	x
Cc1cc(C)cc(NC(=O)Nc2ccccc2N2CCCCC2)c1	3.27*	-12.2	x	1.12	x	-226.6	-112.4
C[C@H](CO)N1C[C@H](C)[C@@H](CN(C)S(=O)(=O)c2cccs2)Oc2ccc(NC(=O)NC3CCCCC3)cc2C1=O	3.64*	1.6	x	0.984	x	-263.6	-160.2
Cc1ccccc1NC(=O)CSc1nnc(-c2ccco2)c(-c2ccco2)n1	0.475	1.2	0.9	0.988	10.5	52.5*	51.0*
CCN(CC)c1ccc(NC(=O)CSc2nnc(N)s2)cc1C	0.779	-0.5	1	1	4.7	22.1	x
SMILES	mIAP act	hIAP block	bIAP act	hIAP act	bIAP inh	mIAP inh	mIAP inh confirm
O=C(Nc1cccc(Cl)c1)Nc1nc(-c2ccc(Cl)cc2)cs1	2.88*	12.1	0.6	0.879	38.1	-187.6	-109.8
O=C(Nc1ccc(Cl)cc1)Nc1ccc(Cl)c(Cl)c1	3.27*	-17.3	x	1.17	x	-227.1	-127.1
N#Cc1c(SCC(=O)Nc2nc3ccccc3s2)sc2c(O)cc(=O)[nH]c12	0.394	-18.3	x	1.18	x	60.6*	72.6*
OC[C@@H]1[C@@H](c2ccccc2)C(c2cccc(Cl)c2)=NN1c1ccccc1	2.51*	x	x	x	x	-150.9	-127.8
CN(C)c1ccc(NC(=O)CSc2nnc(-c3ccco3)c(-c3ccco3)n2)cc1	0.511	13.5	x	0.865	x	48.9*	60.2*
Cc1ccc(S(=O)(=O)N(C)C[C@@H]2Oc3ccc(NC(=O)Nc4cccc5ccccc45)cc3C(=O)N([C@H](C)CO)C[C@H]2C)cc1	3.25*	-9.3	x	1.09	x	-225.1	-113.2
O=C(Nc1ccc(F)c(Cl)c1)C1CC(=O)n2c(nc3ccccc32)N1 (centres undefined)	2.83*	-88.6	1.3	1.89	-30.3	-182.5	-141.9
COc1cc(/C=C/C(=O)O)ccc1O	0.983	3.0	x	0.97	x	1.7	x
CCCCNC(=O)C(C1CCCCC1)N(CCN(C)C)C(=O)CCCN1C(=O)NC(c2ccc(-c3ccccc3)cc2)C(C(=O)OCc2ccccc2)=C1C (centres undefined)	2.67*	x	x	x	x	-167.5	-148.5
COc1ccc(CNS(=O)(=O)CCNC(=O)c2ccccc2)cc1	1.03	-17.6	x	1.18	x	-2.8	x
Cc1nn(C)c(C(=O)Nc2ccn(Cc3ccccc3F)n2)c1[N+](=O)[O-]	0.917	17.1	1	0.829	2.6	8.3	x
Cc1ccc(C)c(S(=O)(=O)Nc2ccc(O)c(Sc3ncn[nH]3)c2)c1	0.252	-17.1	x	1.17	x	74.8*	81.7*
CC(=O)NC1=NN(C(C)=O)C(C)(c2ccccn2)S1 (centres undefined)	1.03	-15.8	0.9	1.16	6.1	-2.9	x
COc1cccc(NC(=O)NCCCCc2ccccc2)c1	2.27*	-9.6	x	1.1	x	-127.1	-116.1
CC(C(=O)O)N1C(=O)/C(=C/C=C/c2ccco2)SC1=S (centres undefined)	0.464	-0.2	0.6	1	41.1	53.6*	57.9*
CC1=C(C#N)C(=O)NC(=O)/C1=C/c1ccc(-c2ccc(S(N)(=O)=O)cc2)o1	0.46	16.5	1	0.835	-3.5	54.0*	70.0*
CCN(CC)CCNC(=O)c1ccc(NC(=O)Nc2cccc3ccccc23)cc1	3.14*	-54.3	x	1.54	x	-214.4	-159.6
CCOC(=O)C(NC(=O)c1ccccc1)(N1CCCC1=O)C(F)(F)F (centres undefined)	0.976	11.6	1.1	0.884	-6.6	2.4	x
O=C1/C(=C/c2ccco2)SC(=S)N1CC1CCCO1 (centres undefined)	0.52	13.7	x	0.863	x	48.0*	54.3*
COc1ccc(S(=O)(=O)Nc2ccc(O)c(Sc3ncn[nH]3)c2)cc1	0.371	-12.9	1.1	1.13	-8.8	62.9*	71.8*

Screening results: PubChem BioAssay, Sanford-Burnham Center for Chemical Genomics
